Compound activity (PubChem BioAssay)
In the library only some 2.4% were active in any assay of this set; here they are far more common.
GSTO1 inh: GSTO1 inhibition, counter-screen for RBBP9 inhibitors; recombinant GSTO1, activity-based probe fluorescence polarization; inhibition, % at 5.96 µM; hit rate 1.1% among 300,000; AID 1974;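 active = inhibition above the campaign mean inhibition plus 3 SD, cut at about 35% in these data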;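 also: 0% = GSTO1-1 with DMSO and 100% = wells lacking GSTO1-1 enzyme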
Target sequence (P78417 whole entry, looked up): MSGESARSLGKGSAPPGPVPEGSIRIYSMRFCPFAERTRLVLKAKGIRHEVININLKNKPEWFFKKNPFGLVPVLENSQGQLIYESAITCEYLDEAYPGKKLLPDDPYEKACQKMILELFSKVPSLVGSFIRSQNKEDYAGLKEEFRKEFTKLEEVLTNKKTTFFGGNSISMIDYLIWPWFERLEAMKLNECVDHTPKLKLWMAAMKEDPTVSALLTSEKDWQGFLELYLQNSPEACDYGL
SIAE primary: inhibitors of human sialic acid acetylesterase SIAE; Q9HAT2; SIAE FP-Rh probe binding, fluorescence polarization; inhibition, % at 9.66 µM; hit rate 0.69% among 370,000; AID 1053197;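 active = inhibition above a cutoff: mean of compounds within the control limits plus 3 SD of those, cut at about 17% in these data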;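 also: 0% = plate median of compound wells and 100% = probe without SIAE protein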
Apaf-1 inh: human Apaf-1 inhibition. O14727. reconstituted apoptosome caspase-3 activity, DEVD-Rh110 fluorescence. inhibition, % at 20 µM. hit rate 0.71% among 330,000; active = inhibition of at least 40% at 20 µM;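 also: plate controls were DMSO wells for no effect and DEVD-CHO caspase inhibitor wells for full effect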
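Assay system: Apoptosome proteins | Medium: pH 7.5 Hepes buffer with CHAPS, BSA, DTT | Also added: Cytochrome c and DEVD-Rh110 substrate | Times: 30 min plus 50 min, RT | Detection: Rhodamine 110 fluorescence at Ex 480/Em 540 nm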
TCR-CD3 inh: blocks the human TCR-CD3 interaction; TAMRA-labeled TCR probe fluorescence, biochemical; inhibition, % at 9.4 µM; hit rate 0.37% among 360,000; AID 651800;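 also: recombinant mutant TCR 2C K166C tagged with TAMRA read by polarization; 0% = receptor in buffer alone and 100% = receptor with positive control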
PAD4 FP inh: inhibitors of human PAD4; recombinant PAD4, RCA probe fluorescence polarization; AID 485272; hit rate 0.41% among 330,000; Q9UM07; inhibition, % at 6.36 µM;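 active = percent inhibition above a cutoff equal to the mean of all tested compounds plus 3 SD, cut at about 15% in these data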;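 also: 0% = PAD4 with RCA probe and DMSO and 100% = probe without PAD4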
TDP2 inh: TDP2 (human) inhibition, absorbance primary screen; O95551; recombinant TDP2, T5PNP hydrolysis, p-nitrophenol absorbance 415 nm; inhibition, % at 12.8 µM; hit rate 0.34% among 370,000; AID 720702;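 active = inhibition above the mean of all tested compounds plus 3 SD, set per campaign, cut at about 25% in these data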;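 also: 0% = DMSO with enzyme and 100% = buffer with substrate but no TDP2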
Target sequence (O95551 whole entry, looked up): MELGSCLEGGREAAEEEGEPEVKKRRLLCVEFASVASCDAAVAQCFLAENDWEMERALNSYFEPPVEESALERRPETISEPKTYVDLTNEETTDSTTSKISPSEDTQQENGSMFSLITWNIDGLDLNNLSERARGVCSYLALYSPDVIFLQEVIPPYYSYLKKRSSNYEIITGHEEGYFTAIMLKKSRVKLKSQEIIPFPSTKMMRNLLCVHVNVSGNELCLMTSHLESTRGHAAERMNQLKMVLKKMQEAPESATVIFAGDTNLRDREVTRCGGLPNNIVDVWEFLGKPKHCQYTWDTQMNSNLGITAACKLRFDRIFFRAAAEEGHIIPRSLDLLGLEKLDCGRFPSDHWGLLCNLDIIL
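Evaluation: % inhibition relative to enzyme-containing and enzyme-free wells. Material: recombinant human TDP2. Benchmarks: enzyme-free and DMSO wells. Timing: enzyme reaction with compound for 2 h at 37 °C. Compound dosing: 12.8 µM only. Measured by: p-Nitrophenol epi absorbance. Reagent: T5PNP substrate at 5 mM, a TopII-DNA adduct mimic. Replication: single well per compound.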
BSA TAMRA ctr: counter-screen for TCR-CD3 interaction inhibitors: BSA probe | inhibition, % at 9.4 µM | hit rate 10% among 1,200 | TAMRA-labeled BSA probe fluorescence counterscreen | shares compounds with TCR-CD3 inh | AID 652035; in the data active = inhibition above about 23%;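 also: 0% = buffer low control and 100% = reference high control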
TCR-CD3 conf: TCR-CD3 interaction inhibition, confirmation | TAMRA-labeled TCR probe fluorescence binding assay | inhibition, % at 9.4 µM | AID 652036 | hit rate 48% among 1,200 | shares compounds with TCR-CD3 inh
TDP2 inh conf: human TDP2 inhibition, confirmation; hit rate 22% among 1,100; recombinant human TDP2, absorbance read-out; shares compounds with TDP2 inh; inhibition, % at 12.8 µM; in the data active = inhibition above about 25%;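 also: 0% = vehicle with enzyme and 100% = no enzyme buffer only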
SIAE confirm: confirmation of human SIAE inhibitors; shares compounds with SIAE primary; SIAE FP-Rh activity-based probe, fluorescence polarization; inhibition, % at 9.66 µM; hit rate 13% among 2,300;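 active = mean inhibition of the replicates above the hit cutoff set in the primary screen, cut at about 17% in these data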;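 also: 0% = SIAE with DMSO and probe and 100% = probe without SIAE; inhibitors lower polarization as more probe stays unbound to SIAE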
Starred values were filed as active, the others as inactive; nt = no result shown. Rule as the data show it, unless noted: active = inhibition above about 19%; inactive = the rest.

SMILES	GSTO1 inh	SIAE primary	Apaf-1 inh	TCR-CD3 inh	PAD4 FP inh	TDP2 inh	TDP2 inh conf	others
CN(Cc1ccccc1)c1nc(CN2CCOCC2)nc2scc(-c3ccccc3)c12	-3	-5	16	4	-2	-3	nt
CN(C)C(=O)CSc1nc2cc(S(=O)(=O)N3CCOCC3)ccc2o1	nt	12	6	-1	4	7	nt
CCOc1ccccc1NC(=O)c1cc(S(=O)(=O)NCc2ccco2)ccc1F	35*	-4	19	-4	-9	26*	-10
CCOc1ccc(NC(=O)CN(C)C(=O)c2ccc3[nH]c4c(c3c2)CC(C)CC4)cc1OCC (stereo not given)	2	4	18	2	2	6	nt
Nc1c(C(=O)NCCN2CCOCC2)c2nc3ccccc3nc2n1-c1cccc(F)c1	15	2	35	-1	-27	-8	nt
CCOC(=O)C(CNc1ccc(O)cc1)NC(=O)c1ccccc1 (stereo not given)	nt	91*	nt	65*	nt	13	nt	BSA TAMRA ctr=15;TCR-CD3 conf=8;SIAE confirm=8
CCOC(=O)c1sc(NC(=O)CNCc2ccccn2)c(C(=O)OCC)c1C	5	-6	28	-14	-1	26*	0
O=C(O)c1ccc(NC(=S)NC(=O)c2cccc(COc3ccccc3)c2)cc1	-6	-20	12	0	7	0	nt
CCOC(=O)Cn1c(C)c(C#N)c2ccccc21	10	11	1	-5	-3	2	nt
COC(=O)c1nn(-c2cccc(Cl)c2)cc(OC)c1=O	-1	-2	5	2	5	-9	nt
COc1cccc(NC2=C(NCCO)C(=O)c3ccccc3C2=O)c1	12	2	16	1	-6	55*	12
Cc1ccccc1C(=O)Nc1nnc(-c2ccc(F)cc2)o1	-4	0	10	3	1	8	nt
CCCCC1OC2(C)OC(=N)C1(C#N)C(C#N)(C#N)C2c1ccccc1 (stereo not given)	5	38*	nt	20*	9	2	nt	BSA TAMRA ctr=4;TCR-CD3 conf=6;SIAE confirm=2
CCOC(=O)N1CCc2cc(OC)c(OC)c3c2c1cc1cc(OC)c(OC)cc13	nt	16	nt	27*	nt	0	nt	BSA TAMRA ctr=-3;TCR-CD3 conf=2
Cc1cc(C(F)(F)F)nn1CC(=O)NCc1ccco1	-10	2	-15	2	-3	31*	4
CC(=O)NC1C(=O)N(CCN2CCOCC2)c2ccc(F)cc21 (stereo not given)	nt	-2	3	3	nt	32*	31*
CC1=NN(c2ccccc2)C(=O)C1=C(C)C	35*	-7	38	-15	7	37*	12
CC(=O)Nc1ccc(S(=O)(=O)N2CCC(NC(=O)C(Cc3cccc(F)c3)NC(C)=O)CC2)cc1 (stereo not given)	6	3	-1	-4	2	28*	3
CC(=O)N1CCN(C(=O)CCc2nnc(CCCCc3ccccc3)o2)CC1	10	-6	5	-5	-7	-13	nt
COc1ccc(-n2c(COc3ccc(C)cc3)nnc2SCC(=O)O)cc1	0	-3	-2	31*	-5	-11	nt	BSA TAMRA ctr=13;TCR-CD3 conf=7
O=C(O)[C@H]1CCCC[C@H]1C(=O)NCCc1ccccc1	-2	-3	-18	4	0	-9	nt
CC(=O)N1CCc2cc(NS(=O)(=O)c3cccs3)ccc21	5	-7	-1	1	0	4	nt
Cc1[nH][nH]c(=O)c1C(c1ccc([N+](=O)[O-])cc1)c1c(C)[nH][nH]c1=O	4	3	-1	4	-9	31*	12
O=C(Cc1ccccc1)NN1C(=O)/C(=C/c2ccc(C(=O)O)cc2)SC1=S	10	-1	0	4	-9	26*	5
O=C(COC(=O)Cc1cccs1)Nc1ccc(OC(F)(F)F)cc1	-6	133*	4	62*	-2	2	nt	BSA TAMRA ctr=2;TCR-CD3 conf=2;SIAE confirm=-3
SMILES	GSTO1 inh	SIAE primary	Apaf-1 inh	TCR-CD3 inh	PAD4 FP inh	TDP2 inh	TDP2 inh conf	others
O=C1C2C3C=CC(c4ccccc4)(C2C(=O)N1c1cccc(Cl)c1)C1C(=O)N(c2cccc(Cl)c2)C(=O)C31 (stereo not given)	-4	-6	4	6	1	16	nt
O=S1(=O)N=C(Nc2ccc(O)cc2)c2ccccc21	7	12	-10	3	-1	9	nt
CCN1CCN(C(C)C(=O)NC2CCCCC2)CC1 (stereo not given)	1	5	7	7	1	27*	8
CC(C)C[C@@H](CN1CCC[C@H]1CN1C(=O)C(=O)NC[C@@H]1Cc1ccccc1)N1C[C@H](Cc2ccccc2)N(CCc2ccccc2)C(=O)C1=O	nt	0	nt	9	nt	-6	nt
O=C(NCCCN1CCOCC1)c1ccc2c(c1)N(Cc1ccc(Cl)cc1)C(=O)c1ccccc1S2=O (stereo not given)	4	-2	14	5	-2	53*	0
O=C(O)CN1C(=O)CSC1=S	nt	-3	9	-5	nt	27*	5
O=C(CCC(=O)Nc1cccc(Cl)c1)N/N=C/c1cc([N+](=O)[O-])ccc1O	-3	18*	2	28*	2	-6	nt	BSA TAMRA ctr=-2;TCR-CD3 conf=41*;SIAE confirm=-4
CCCSc1nnc(NC(=O)CSc2sc3c(O)cc(=O)[nH]c3c2C#N)s1	-14	-38	14	31*	-9	14	nt	BSA TAMRA ctr=-18;TCR-CD3 conf=12
O=C(COC(=O)CCC(=O)N1CCOCC1)Nc1ccc(Br)cc1Br	nt	0	1	-4	-3	10	nt
CCN(CC)S(=O)(=O)c1ccc(C(=O)NCc2ccc3c(c2)cc(C)n3C)cc1	0	28*	13	74*	0	-17	nt	BSA TAMRA ctr=-5;TCR-CD3 conf=-1;SIAE confirm=-4
COc1ccc(C(=O)NCc2ccccc2CN2CCCC2)cc1S(=O)(=O)Nc1ccc(C)cc1	nt	-3	28	3	-5	7	nt
Cc1cccc(C(=O)Oc2ccccc2/C=N/NC(=O)c2ccc(NC(=O)C(C)(C)C)cc2)c1	-46	-66	6	24*	-5	2	nt	BSA TAMRA ctr=17;TCR-CD3 conf=43*
COc1cc(Cl)c(C)cc1NC(=O)COC(=O)C(NS(=O)(=O)c1ccc(Cl)cc1)C(C)O (stereo not given)	0	-13	19	0	0	-3	nt
O=C(Cc1nnc(NC(=O)c2ccccc2)s1)N/N=C/c1ccco1	-3	1	3	19*	-4	-2	nt	BSA TAMRA ctr=-6;TCR-CD3 conf=4
O=C1C2(CCCC13COC(c1ccc(O)cc1)OC3)COC(c1ccc(O)cc1)OC2 (stereo not given)	4	-1	-127	5	-2	25*	3
O=C1C=CC(=O)c2c(O)c(CO)c(CO)c(O)c21	nt	53*	nt	78*	nt	28*	nt	BSA TAMRA ctr=-3;TCR-CD3 conf=59*;SIAE confirm=44*
Cc1ccc(NS(=O)(=O)c2ccc(C(=O)NCC(c3ccco3)N(C)C)cc2)cc1 (stereo not given)	7	-3	3	4	-4	-4	nt
Oc1ccc(-c2csc(Nc3ncccn3)n2)cc1O	nt	-2	nt	32*	nt	-1	nt	BSA TAMRA ctr=-19;TCR-CD3 conf=17
